Laboratory results: ChEMBL document CHEMBL2150886, “Synthesis of [3β-acetoxy-urs-12-en-28-oyl]-1-monoglyceride and investigation on its anti tumor effects against BGC-823” (Bioorg Med Chem, 2011)
The source made the active and inactive calls. The rule behind the calls is not given here.

Columns and labels:
BGC-823 [1] = assay: Induction of apoptosis in human BGC823 cells assessed as increase in caspase 3 activity at 10 uM incubated for 48 hrs relative to untreated control; assay type: functional
Method in brief: (§1)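 BGC-823 cells were exposed to 0, 10 or 20 µM for 48 h, detached with trypsin/EDTA and washed in cold PBS. About 10⁶ cells were lysed, and the lysate was incubated 1 h with Ac-DEVD-pNA, with cleavage read at 405 nm. Activity was normalised to Bradford protein and expressed relative to the untreated control. Mean ± SD of three independent experiments.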

BGC-823 [2] = assay: Cell cycle arrest in human BGC823 cells assessed as accumulation of cells at subG0/G1 phase at 40 uM incubated for 24 to 72 hrs by propidium iodide staining based flow cytometry (Rvb= 0.66%); assay type: functional
BGC-823 [3] = assay: Reduction in survivin protein expression in human BGC823 cells at 40 uM incubated for 48 hrs by Western blotting; assay type: functional
Method in brief: (§2)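 BGC-823 cells were treated with 10, 20 or 40 µM for 48 h, detached with trypsin/EDTA, and more than 10⁶ cells were lysed. Protein was quantified by Bradford, and 150–200 µg per lane was run on 12.5% SDS-PAGE and transferred to PVDF. Antibodies: Survivin 1:1000, Bcl-2 1:200, β-actin 1:1000; HRP secondary 1 h; ECL detection. Expression was quantified relative to control.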

Mus musculus [4] = assay: Toxicity in human BGC823 cells xenografted nude mouse assessed as body weight changes at 6 mg/kg, iv treated 2 times on day 1 and day 4 post tumor implant (reference value: 20.58 +/- 1.35 grams); assay type: organism-based, BGC-823; set-up: dose 6 mg/kg, route intravenous; conditions: in vivo
Method in brief: (§3)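 Nude mice (male, 5 weeks, 18–22 g) carried subcutaneous BGC-823 xenografts from 1 × 10⁷ cells. Dosing started at about 200 mm³ tumour volume, with eight mice per group. Each dose was 0.2 mL given iv; the saline control received 0.9% saline. Body weight was recorded on days 1, 4, 7, 10, 13 and 16 of treatment and reported as mean ± SD, n = 8.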

Mus musculus [5] = assay: Toxicity in human BGC823 cells xenografted nude mouse assessed as body weight changes at 6 mg/kg, iv treated 5 times on day 1, 4, 7, 10 and day 13 post tumor implant (reference value: 20.21 +/- 1.83 grams); assay type: organism-based, BGC-823; set-up: dose 6 mg/kg, route intravenous; conditions: in vivo; method in brief: as §3
HepG2 = assay: Cytotoxicity against human HepG2 cells incubated for 48 hrs by MTT assay; assay type: functional, cell-based; conditions: HepG2, 48 h
Method in brief: (§4)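 Cells were grown in RPMI-1640 with 10% heat-inactivated FCS at 37 °C under 5% CO₂, seeded at 5 × 10³ per well and left 24 h. Compounds in DMSO were diluted in medium to 0.5% final DMSO; controls received 0.5% DMSO. Exposure was 24–72 h, followed by MTT for 4 h, formazan dissolved in DMSO, and A570. Six wells per sample; IC₅₀ taken at 50% inhibition; ≥3 repeats.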

BGC-823 [6] = assay: Induction of apoptosis in human BGC823 cells assessed as late apoptotic cell population at 20 uM by annexinV/propidium iodide staining (reference value: 2.1%); assay type: functional
BGC-823 [7] = assay: Induction of apoptosis in human BGC823 cells assessed as viable cell population at 20 uM by annexinV/propidium iodide staining (reference value: 95.5%); assay type: functional
BGC-823 [8] = assay: Induction of apoptosis in human BGC823 cells assessed as increase in caspase 3 activity at 10 to 20 uM incubated for 48 hrs; assay type: functional, cell-based; method in brief: as §1
Mus musculus [9] = assay: Toxicity in human BGC823 cells xenografted nude mouse assessed as body weight changes at 30 mg/kg, iv treated 5 times on day 1, 4, 7, 10 and day 13 post tumor implant (reference value: 20.21 +/- 1.83 grams); assay type: organism-based, BGC-823; set-up: dose 30 mg/kg, route intravenous; conditions: in vivo; method in brief: as §3
Mus musculus [10] = assay: Toxicity in human BGC823 cells xenografted nude mouse assessed as body weight changes at 6 mg/kg, iv treated 3 times on day 1, day 4 and day 7 post tumor implant (reference value: 20.79 +/- 1.29 grams); assay type: organism-based, BGC-823; set-up: dose 6 mg/kg, route intravenous; conditions: in vivo; method in brief: as §3
Mus musculus [11] = assay: Toxicity in human BGC823 cells xenografted nude mouse assessed as body weight changes at 6 mg/kg, iv treated 4 times on day 1, 4, 7 and 10 post tumor implant (reference value: 20.54 +/- 1.45 grams); assay type: organism-based, BGC-823; set-up: dose 6 mg/kg, route intravenous; conditions: in vivo; method in brief: as §3
BGC-823 [12] = assay: Induction of apoptosis in human BGC823 cells assessed as necrotic damaged cell population at 10 uM by annexinV/propidium iodide staining (reference value: 0.5%; assay type: functional
BGC-823 [13] = assay: Cell cycle arrest in human BGC823 cells assessed as accumulation of cells at subG0/G1 phase at 20 uM incubated for 72 hrs by propidium iodide staining based flow cytometry (Rvb= 0.66%); assay type: functional
Method in brief: (§5)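 BGC-823 cells were exposed to 20 µM for 24, 48 or 72 h, or to 10, 20 or 40 µM for 48 h. About 10⁶ cells were harvested and stained with propidium iodide using a cell cycle kit, then analysed by flow cytometry. Percentages were read for sub-G0/G1, G0/G1, S and G2/M. Each experiment was run at least three times; mean ± SD.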

BGC-823 [14] = assay: Induction of apoptosis in human BGC823 cells assessed as viable cell population at 30 uM by annexinV/propidium iodide staining (reference value: 95.5%); assay type: functional
BGC-823 [15] = assay: Reduction in BCL-2 protein expression in human BGC823 cells at 1o to 40 uM incubated for 48 hrs by Western blotting; assay type: functional, cell-based; method in brief: as §2
BGC-823 [16] = assay: Reduction in survivin protein expression in human BGC823 cells incubated for 48 hrs by Western blotting; assay type: functional, cell-based; method in brief: as §2
BGC-823 [17] = assay: Induction of apoptosis in human BGC823 cells assessed as late apoptotic cell population at 40 uM by annexinV/propidium iodide staining (reference value: 2.1%); assay type: functional
BGC-823 [18] = assay: Induction of apoptosis in human BGC823 cells assessed as necrotic damaged cell population at 40 uM by annexinV/propidium iodide staining (reference value: 0.5%; assay type: functional
BGC-823 [19] = assay: Induction of apoptosis in human BGC823 cells assessed as early apoptotic cell population at 30 uM by annexinV/propidium iodide staining (reference value: 1.9%); assay type: functional
BGC-823 [20] = assay: Cytotoxicity against human BGC823 cells by MTT assay; assay type: functional, cell-based; method in brief: as §4
BGC-823 [21] = assay: Cell cycle arrest in human BGC823 cells assessed as accumulation of cells at subG0/G1 phase at 20 uM incubated for 48 hrs by propidium iodide staining based flow cytometry (Rvb= 0.66%); assay type: functional; method in brief: as §5
Mus musculus [22] = assay: Toxicity in human BGC823 cells xenografted nude mouse assessed as body weight changes at 30 mg/kg, iv treated 5 times on day 1, 4, 7, 10, 13 and day 16 post tumor implant (reference value: 20.12 +/- 1.52 grams); assay type: organism-based, BGC-823; set-up: dose 30 mg/kg, route intravenous; conditions: in vivo; method in brief: as §3
BGC-823 [23] = assay: Induction of apoptosis in human BGC823 cells assessed as necrotic damaged cell population at 30 uM by annexinV/propidium iodide staining (reference value: 0.5%; assay type: functional
BGC-823 [24] = assay: Induction of apoptosis in human BGC823 cells assessed as late apoptotic cell population at 10 uM by annexinV/propidium iodide staining (reference value: 2.1%); assay type: functional
BGC-823 [25] = assay: Antitumor activity against human BGC823 cells xenografted in nude mouse assessed as reduction in tumor volume at 30 mg/kg, iv dosed 5 times; assay type: functional; set-up: scale not given: the % may be the effect or the level left
Method in brief: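 Male nude mice (5 weeks, 18–22 g) inoculated subcutaneously with 1 × 10⁷ BGC-823 cells. At about 200 mm³ tumours, animals were randomised into four groups of eight. Each received 0.2 mL iv by tail vein; controls got 0.9% saline. Tumour volume was measured daily as 0.5 × length × width²; tumours were weighed at the end. Values are mean ± SD, n = 8.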

CC(=O)O[C@H]1CC[C@]2(C)[C@H]3CC=C4[C@@H]5[C@@H](C)[C@H](C)CC[C@]5(C(=O)OCC(O)CO)CC[C@@]4(C)[C@]3(C)CC[C@H]2C1(C)C (stereo partly specified)
fold change (FC) (BGC-823 [1]): 2.54 | Activity (BGC-823 [2]): 96.13% | Activity (BGC-823 [3]): 53.1% | Activity (Mus musculus [4]): 20.66 g | Activity (Mus musculus [5]): 20.07 g | IC50 (HepG2): 27.5 µM | Activity (BGC-823 [6]): 2.3% | Activity (BGC-823 [7]): 72.2% | Activity (BGC-823 [8]): Active | Activity (Mus musculus [9]): 19.69 g | Activity (Mus musculus [10]): 20.13 g | Activity (Mus musculus [11]): 20.03 g | Activity (BGC-823 [12]): 0.2% | Activity (BGC-823 [13]): 13.63% | Activity (BGC-823 [14]): 19.4% | Activity (BGC-823 [15]): Active | Activity (BGC-823 [16]): Dose-dependent effect | Activity (BGC-823 [17]): 89.5% | Activity (BGC-823 [18]): 2.3% | Activity (BGC-823 [19]): 45.1% | IC50 (BGC-823 [20]): 15.7 µM | Activity (BGC-823 [21]): 7.91% | Activity (Mus musculus [22]): 19.57 g | Activity (BGC-823 [23]): 6.5% | Activity (BGC-823 [24]): 2.6% | Activity (BGC-823 [25]): 41.9%
